The values that follow come from ChEMBL document CHEMBL4049389, “Design, synthesis and biological evaluation of aminobenzyloxyarylamide derivatives as selective κ opioid receptor antagonists” (Eur J Med Chem, 2017).

Test [1] deals with T1, Mu-type opioid receptor (Homo sapiens, UniProt P35372). Kind of test: Displacement of [3H]DAMGO from recombinant human mu-opioid receptor expressed in CHO cell membranes at 1 X 10^-5 M after 60 mins by liquid scintillation counting method relative to control. The essentials:
(§1)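 Single-concentration radioligand displacement in membranes from CHO (κ, μ) or HEK293 (δ) cells expressing human receptors. Radioligands were [3H]-U69,593, [3H]-DAMGO and [3H]-DPDPE, incubated in Tris-HCl at 25 °C for 60 min, filtered and counted by scintillation. Read-out was percent inhibition of specific binding; assays were done in duplicate.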

Test [2] deals with T1, Mu-type opioid receptor. Kind of test: Displacement of [3H]DAMGO from recombinant human mu-opioid receptor expressed in CHO cell membranes at 1 X 10^-6 M after 60 mins by liquid scintillation counting method relative to control. The method in brief: as §1
(In a radioligand displacement assay an active substance lowers the binding of a labelled ligand.)

In test [3] the target is T2, Kappa-type opioid receptor (Homo sapiens, UniProt P41145). Kind of test: Displacement of [3H]U69593 from recombinant human kappa-opioid receptor expressed in CHO cell membranes at 1 X 10^-5 M after 60 mins by liquid scintillation counting method relative to control. The essentials:
as §1

The target in test [4] is T2, Kappa-type opioid receptor. Kind of test: Displacement of [3H]U69593 from recombinant human kappa-opioid receptor expressed in CHO cell membranes at 1 X 10^-6 M after 60 mins by liquid scintillation counting method relative to control. The essentials:
as §1

Test [5] addresses T3, Delta-type opioid receptor (Homo sapiens, UniProt P41143). Kind of test: Displacement of [3H]DPDPE from recombinant human delta-opioid receptor expressed in HEK293 cell membranes at 1 X 10^-5 M after 60 mins by liquid scintillation counting method relative to control. The essentials:
as §1

For test [6], the target named is T3, Delta-type opioid receptor. Kind of test: Displacement of [3H]DPDPE from recombinant human delta-opioid receptor expressed in HEK293 cell membranes at 1 X 10^-6 M after 60 mins by liquid scintillation counting method relative to control. The method in brief: as §1
Test [7] deals with T1, Mu-type opioid receptor. Kind of test: Displacement of [3H]DAMGO from recombinant human mu-opioid receptor expressed in CHO cell membranes after 60 mins by liquid scintillation counting method.
The target of test [8] is T2, Kappa-type opioid receptor. Kind of test: Displacement of [3H]U69593 from recombinant human kappa-opioid receptor expressed in CHO cell membranes after 60 mins by liquid scintillation counting method.
Test [9] addresses T3, Delta-type opioid receptor. Kind of test: Displacement of [3H]DPDPE from recombinant human delta-opioid receptor expressed in HEK293 cell membranes after 60 mins by liquid scintillation counting method.
The species named for test [10] is Homo sapiens. Kind of test: Selectivity ratio of Ki for displacement of [3H]DAMGO from recombinant human mu-opioid receptor expressed in CHO cell membranes to Ki for displacement of [3H]U69593 from recombinant human kappa-opioid receptor expressed in CHO cell membranes.
The species entered for test [11] is Homo sapiens. Kind of test: Selectivity ratio of Ki for displacement of [3H]DPDPE from recombinant human delta-opioid receptor expressed in HEK293 cell membranes to Ki for displacement of [3H]U69593 from recombinant human kappa-opioid receptor expressed in CHO cell membranes.

T2 sequence (P41145 whole entry): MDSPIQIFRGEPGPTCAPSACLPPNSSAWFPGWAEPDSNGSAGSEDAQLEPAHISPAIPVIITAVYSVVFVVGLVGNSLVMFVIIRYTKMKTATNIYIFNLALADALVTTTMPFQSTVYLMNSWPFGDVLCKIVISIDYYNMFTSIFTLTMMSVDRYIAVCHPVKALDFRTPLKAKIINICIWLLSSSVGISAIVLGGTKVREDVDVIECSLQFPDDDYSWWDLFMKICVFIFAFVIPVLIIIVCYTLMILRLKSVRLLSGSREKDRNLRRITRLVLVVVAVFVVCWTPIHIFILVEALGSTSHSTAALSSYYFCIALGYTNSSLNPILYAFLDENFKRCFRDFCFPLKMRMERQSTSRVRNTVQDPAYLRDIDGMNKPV
T1 sequence (P35372 whole entry): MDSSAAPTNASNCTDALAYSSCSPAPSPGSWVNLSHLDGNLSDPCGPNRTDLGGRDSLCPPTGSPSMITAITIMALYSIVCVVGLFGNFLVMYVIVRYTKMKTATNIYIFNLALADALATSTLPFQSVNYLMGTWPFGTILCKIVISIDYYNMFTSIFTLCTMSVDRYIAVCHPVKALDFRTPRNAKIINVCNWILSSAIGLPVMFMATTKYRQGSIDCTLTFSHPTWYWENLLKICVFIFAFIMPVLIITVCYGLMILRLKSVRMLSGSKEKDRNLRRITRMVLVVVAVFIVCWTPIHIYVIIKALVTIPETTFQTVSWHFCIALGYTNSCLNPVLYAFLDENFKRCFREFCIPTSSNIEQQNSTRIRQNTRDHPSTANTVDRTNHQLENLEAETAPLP
T3 sequence (P41143 whole entry): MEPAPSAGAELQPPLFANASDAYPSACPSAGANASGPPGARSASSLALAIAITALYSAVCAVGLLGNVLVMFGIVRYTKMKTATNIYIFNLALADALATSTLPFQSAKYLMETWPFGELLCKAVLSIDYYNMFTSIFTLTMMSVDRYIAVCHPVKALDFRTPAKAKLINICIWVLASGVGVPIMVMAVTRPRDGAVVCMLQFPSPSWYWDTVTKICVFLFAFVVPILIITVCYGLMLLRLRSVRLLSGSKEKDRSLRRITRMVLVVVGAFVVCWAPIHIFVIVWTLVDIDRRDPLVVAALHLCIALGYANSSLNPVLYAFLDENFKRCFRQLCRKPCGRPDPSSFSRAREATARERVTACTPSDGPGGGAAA

As a reminder, the inhibition is the relative decrease from the control value, in per cent. The Ki is the dissociation constant of the complex between target and ligand, obtained from inhibition or displacement. In the case of `Cc1cc(C)cc(C2CCCN2Cc2ccc(Oc3ccc(C(N)=O)cc3F)c(F)c2)c1` (centres undefined), the inhibition amounted to 96.8% at Mu-type opioid receptor [1]; 73.4% on Mu-type opioid receptor [2]; 98.7% in [3]; 95.8% in test [4]; 89.2% in [5]; 37.4% in test [6]. The figures for the Ki (at Mu-type opioid receptor [7]; in [8]; in test [9]) were 27.9 nM, 42.7 nM and 429 nM, respectively. The Ratio Ki in the test listed under Homo sapiens [10] came to 0.65; in the test filed under Homo sapiens [11], 10.1.
`Cc1ccccc1C1CCCN1Cc1ccc(Oc2ccc(C(N)=O)c3ccccc23)cc1` (centres undefined): the inhibition on Mu-type opioid receptor [1] was 0%; at Mu-type opioid receptor [2] it was 0%; in [3] it was 34%; in test [4], 13.9%; in test [5] it was 2.9%; in test [6], 0%.
Regarding `NC(=O)c1ccc(Oc2ccc(CN3CCCC3c3cccc(F)c3)cc2)c2ccccc12` (centres undefined), the inhibition on Mu-type opioid receptor [1] worked out at 0%; on Mu-type opioid receptor [2], 0%; in test [3] it was 57.9%; in test [4], 27.7%; in [5], 4%; in test [6] it was 2.3%.
In the case of `NC(=O)c1ccc(Oc2ccc(CN3CCCC3c3ccc(F)cc3)cc2)c2ccccc12` (centres undefined), the inhibition at Mu-type opioid receptor [1] was 0%; at Mu-type opioid receptor [2], 0%; in [3] it was 39%; in test [4], 13.8%; in [5], 0%; in test [6], 0%.
With `NC(=O)c1ccc(Oc2ccc(CN3CCCC3c3cccc(Cl)c3)cc2)c2ccccc12` (centres undefined), the inhibition turned out to be 0% at Mu-type opioid receptor [1]; 0% at Mu-type opioid receptor [2]; 64.1% in test [3]; 31.4% in test [4]; 0% in test [5]; 0% in test [6].
On to `Cc1cc(C)cc(C2CCCN2Cc2ccc(Oc3ccc(C(N)=O)c4ccccc34)cc2)c1` (centres undefined), for which the inhibition on Mu-type opioid receptor [1] is 0%; on Mu-type opioid receptor [2], 0%; in [3] it was 23.7%; in test [4], 12.2%; in test [5], 0%; in [6], 0%.
As for `Cc1cc(C)cc(C2CCCN2Cc2ccc(Oc3ccc(C(N)=O)cc3)c(Cl)c2)c1` (centres undefined), the inhibition on Mu-type opioid receptor [1] came to 99.1%; at Mu-type opioid receptor [2], 78.8%; in [3], 100%; in test [4], 99.3%; in test [5], 87.5%; in test [6], 36.5%. Moreover, the Ki at Mu-type opioid receptor [7] turned out to be 32.3 nM; in [8], 37.6 nM; in test [9] it was 489 nM. The figures for the Ratio Ki in the test listed under Homo sapiens [10] and in the test filed under Homo sapiens [11] were 0.85 and 13, respectively.
As for `COc1ccc(C2CCCN2Cc2ccc(Oc3ccc(C(N)=O)c4ccccc34)cc2)cc1` (centres undefined), the inhibition on Mu-type opioid receptor [1] was determined as 15%; at Mu-type opioid receptor [2], 0%; in [3], 80.5%; in [4], 46.5%; in test [5] it was 9%; in test [6], 0%. The Ki at Mu-type opioid receptor [7] was above 10000 nM; in [8] it was 4600 nM; in test [9] it was above 10000 nM. Besides, the Ratio Ki in the test listed under Homo sapiens [10] and in the test filed under Homo sapiens [11] was above 2.2 throughout.
Consider `NC(=O)c1ccc(Oc2ccc(CN3CCCC3c3cccnc3)cc2)c2ccccc12` (centres undefined), for which the inhibition was found to be 52.2% at Mu-type opioid receptor [1]; 11.3% on Mu-type opioid receptor [2]; 12% in test [3]; 5.1% in [4]; 0% in test [5]; 0% in [6].
